# Measured values taken from ChEMBL document CHEMBL3808344, “Design and synthesis of novel benzoxazole analogs as Aurora B kinase inhibitors” (Bioorg Med Chem Lett, 2016).
# Activity calls are given as the source filed them. The calls are words filed in the database; no cut-off is given here.
# Legend:
# [1] = target: T1, Aurora kinase A (Homo sapiens) (UniProt O14965); assay: Inhibition of Aurora A (unknown origin) using myelin protein as substrate assessed as ADP generation at 10 uM after 60 mins by ADP-glo assay relative to staurosporine
# T1 sequence (whole entry): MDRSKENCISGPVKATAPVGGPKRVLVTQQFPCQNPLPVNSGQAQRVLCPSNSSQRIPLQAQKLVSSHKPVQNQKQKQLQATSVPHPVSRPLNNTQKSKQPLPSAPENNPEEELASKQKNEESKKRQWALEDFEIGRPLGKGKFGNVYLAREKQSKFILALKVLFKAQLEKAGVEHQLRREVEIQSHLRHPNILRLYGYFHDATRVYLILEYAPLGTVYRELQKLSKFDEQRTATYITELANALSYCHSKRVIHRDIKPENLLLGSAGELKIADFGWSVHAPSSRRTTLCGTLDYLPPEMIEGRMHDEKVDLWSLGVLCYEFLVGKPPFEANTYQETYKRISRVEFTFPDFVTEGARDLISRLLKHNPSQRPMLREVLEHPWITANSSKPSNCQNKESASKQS
# How it was run: (§1)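 Aurora A and Aurora B activity read by ADP-Glo, measuring ADP formed from ATP during the kinase reaction. Compounds tested at 10 μM. Inhibition expressed as percentage relative to the staurosporine positive control.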
# [2] = target: T2, Aurora kinase B (Homo sapiens, UniProt Q96GD4); assay: Inhibition of Aurora B (unknown origin) using myelin protein as substrate assessed as ADP generation at 10 uM after 60 mins by ADP-glo assay relative to staurosporine; how it was run: as §1
# [3] = target: T2, Aurora kinase B; assay: Inhibition of Aurora B (unknown origin) using myelin protein as substrate assessed as ADP generation after 60 mins by ADP-glo assay
# [4] = tested on: ACHN; assay: Cytotoxicity against human ACHN cells assessed as reduction in cell growth after 48 hrs by SRB assay; format: functional
# [5] = tested on: MDA-MB-231; assay: Cytotoxicity against human MDA-MB-231 cells assessed as reduction in cell growth after 48 hrs by SRB assay; format: functional; details: MDA-MB-231, 48 h
# [6] = Cytotoxicity against human HCT15 cells assessed as reduction in cell growth after 48 hrs by SRB assay; format: functional; details: HCT-15, 48 h
# [7] = Cytotoxicity against human PC3 cells assessed as reduction in cell growth after 48 hrs by SRB assay; format: functional; details: PC-3, 48 h
# [8] = tested on: NCI-H23; assay: Cytotoxicity against human NCI-H23 cells assessed as reduction in cell growth after 48 hrs by SRB assay; format: functional; details: NCI-H23, 48 h
# [9] = Cytotoxicity against human NUGC3 cells assessed as reduction in cell growth after 48 hrs by SRB assay; format: functional; details: NUGC-3, 48 h
# [10] = tested on: Mus musculus; assay: Toxicity in nu/nu BALB/c mouse xenografted with human PC3 cells assessed as loss in body weight at 50 mg/kg, po administered qd for 16 days measured during compound dosing; format: organism-based, PC-3; details: in vivo, 384 h
# How it was run: (§2)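 PC-3 prostate tumours grown as xenografts in nude mice. Dosed orally at 50 mg/kg once daily for 16 days; vehicle was 10% dimethylacetamide plus 10% Tween 80 in water. Tumour volume measured every two or three days, tumours weighed after harvest on day 16, and body weight followed throughout. Treated groups compared with vehicle by Student's t-test.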
# [11] = tested on: PC-3; assay: Antitumor activity against human PC3 cells xenografted in nu/nu BALB/c mouse assessed as tumor growth inhibition at 50 mg/kg, po administered qd for 16 days relative to control; format: functional, organism-based; how it was run: as §2
# T2 sequence (Q96GD4 whole entry): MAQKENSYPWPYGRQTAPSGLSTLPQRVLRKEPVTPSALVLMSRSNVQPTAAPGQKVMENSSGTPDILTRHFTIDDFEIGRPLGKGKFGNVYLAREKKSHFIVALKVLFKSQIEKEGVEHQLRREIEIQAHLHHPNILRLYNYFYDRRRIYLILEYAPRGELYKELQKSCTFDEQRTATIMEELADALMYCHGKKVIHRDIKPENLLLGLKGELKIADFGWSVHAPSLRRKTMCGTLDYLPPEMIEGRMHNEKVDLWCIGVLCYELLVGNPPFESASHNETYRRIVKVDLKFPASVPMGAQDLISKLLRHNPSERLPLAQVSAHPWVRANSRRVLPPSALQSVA
Compound,inhibition [1],inhibition [2],also measured
O=C(Nc1ccc(Cl)cc1)Nc1cccc(CNc2nc3ccc(OCCN4CCOCC4)cc3o2)c1,8%,45%,–
O=C(Nc1ccc(Cl)cc1)Nc1ccc(CNc2nc3cc(OCCN4CCOCC4)ccc3o2)cc1,8%,42%,–
O=C(Nc1ccccc1)Nc1cccc(CNc2nc3ccc(OCCN4CCOCC4)cc3o2)c1,–,30%,–
COc1ccc(NC(=O)Nc2ccc(CNc3nc4ccc(OCCN5CCOCC5)cc4o3)cc2)cc1,10%,76%,–
O=C(Nc1ccc(CNc2nc3ccc(OCCN4CCOCC4)cc3o2)cc1)Nc1ccc(Cl)cc1Cl,8%,86%,IC50 [3]: 0.7 µM
O=C(Nc1ccc(CNc2nc3ccc(OCCN4CCOCC4)cc3o2)cc1)c1ccccc1,–,21%,–
O=C(Nc1ccc(COc2ccc3nc(NCCN4CCOCC4)oc3c2)cc1)Nc1ccc(Cl)c(Cl)c1,2%,70%,IC50 [3]: 49.4 µM
O=C(Nc1ccc(Br)cc1)Nc1ccc(COc2ccc3oc(NCCN4CCOCC4)nc3c2)cc1,3%,74%,–
O=C(Nc1ccccc1CNc1nc2ccc(OCCN3CCOCC3)cc2o1)c1ccccc1,–,inactive,–
O=C(Nc1ccc(F)cc1)Nc1ccc(CNc2nc3ccc(OCCN4CCOCC4)cc3o2)cc1,inactive,34%,–
O=C(Nc1ccc(Cl)cc1)Nc1ccc(COc2ccc3nc(NCCN4CCOCC4)oc3c2)cc1,inactive,94%,IC50 [3]: 50.4 µM
O=C(Nc1ccccc1)Nc1ccc(CNc2nc3ccc(OCCN4CCOCC4)cc3o2)cc1,15%,40%,–
Cc1ccc(NC(=O)Nc2ccc(CNc3nc4ccc(OCCN5CCOCC5)cc4o3)cc2)cc1,inactive,65%,–
O=C(Nc1ccc(COc2ccc3oc(NCCN4CCOCC4)nc3c2)cc1)Nc1ccc(Cl)c(Cl)c1,5%,74%,–
O=C(Nc1ccc(Cl)cc1)Nc1ccc(CNc2nc3ccc(OCCN4CCOCC4)cc3o2)cc1,5%,66%,GI50 [4]: 2.2 µM; GI50 [5]: 7.6 µM; GI50 [6]: 4.8 µM; GI50 [7]: 6.2 µM; GI50 [8]: 4 µM; IC50 [3]: 10.2 µM; GI50 [9]: 5.5 µM
O=C(Nc1ccc(Br)cc1)Nc1ccc(CNc2nc3cc(OCCN4CCOCC4)ccc3o2)cc1,-6%,35%,–
O=C(Nc1ccc(Cl)cc1)Nc1ccc(COc2ccc3oc(NCCN4CCOCC4)nc3c2)cc1,4%,37%,–
O=C(Nc1ccc(CNc2nc3ccc(OCCN4CCOCC4)cc3o2)cc1)Nc1ccc(Cl)c(Cl)c1,24%,88%,GI50 [4]: 2.6 µM; GI50 [5]: 5 µM; GI50 [6]: 3 µM; Activity [10]: Non-toxic; GI50 [7]: 4.8 µM; GI50 [8]: 3.4 µM; TGI [11]: Active; IC50 [3]: 0.6 µM; GI50 [9]: 8.4 µM
O=C(Nc1ccc(CNc2nc3ccc(OCCN4CCOCC4)cc3o2)cc1)Nc1cccc(F)c1,7%,63%,–
O=C(Nc1ccc(Br)cc1)Nc1ccc(CNc2nc3ccc(OCCN4CCOCC4)cc3o2)cc1,inactive,69%,–
O=C(Nc1cccc(Cl)c1)Nc1cccc(CNc2nc3ccc(OCCN4CCOCC4)cc3o2)c1,–,inactive,–
O=C(Nc1ccc(Br)cc1)Nc1ccc(COc2ccc3nc(NCCN4CCOCC4)oc3c2)cc1,inactive,55%,–
O=C(Nc1ccccc1)Nc1cccc(COc2ccc3nc(NCCN4CCOCC4)oc3c2)c1,1%,80%,–
O=C(Nc1cccc(CNc2nc3ccc(OCCN4CCOCC4)cc3o2)c1)c1ccccc1,–,1%,–
O=C(Nc1ccc(CNc2nc3ccc(OCCN4CCOCC4)cc3o2)cc1)Nc1cccc(Cl)c1,13%,58%,–
